Measured values: the EternaBench riboswitch data

System: MS2 coat protein
Assay: apparent Kd, MS2 coat protein; higher = weaker binding; RNA-MaP array; FMN 200 µM where present
Procedure, shortened: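 The titrant was SNAP-549-labelled MS2 coat protein, run from 0.7 or 1.5 nM in doubling steps to 3 µM. It was applied to designs transcribed by stalled E. coli RNA polymerase on Illumina sequencing-chip clusters, without ligand first and then with constant ligand, in 100 mM Tris-HCl pH 7.5, 80 mM KCl, 4 mM MgCl2, BSA, DTT, yeast tRNA and Tween-20. The apparent Kd is the median of filtered per-cluster binding-curve fits, with green signal normalised to red-channel RNA signal and control-cluster median Fmax.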

[1] = designed as: OFF switch for flavin mononucleotide, no ligand
[2] = ligand present: flavin mononucleotide, designed as: OFF switch for flavin mononucleotide
[3] = designed as: ON switch for flavin mononucleotide, no ligand
[4] = ligand present: flavin mononucleotide, designed as: ON switch for flavin mononucleotide

Sequence: GGAGCAGGGUCAGGAUAUGUAAGUAGACGGCAAAUAGAAGGGACAUGAGGAUCACCCAUGUAACAUUAAAAUGAAGCAAGGGAG
- apparent Kd [1]: 59.1 nM
- apparent Kd [2]: 71.1 nM

Sequence: CAGUGUAGUUAGGAUAUCGGGUCGGUUGGGCGCUGAGAAGGAACUACAUGAGGAUCACCCAUGUGGGCUCUUCU
- apparent Kd [1]: 19.5 nM
- apparent Kd [2]: 37.1 nM

Sequence: UUACAGCACGGGUAGGAUAUGUAGGGUGGUACAUGAGGAUCACCCAUGUAUCCACCCUUCGAACGGCAGAAGGGCCUGUCACUGC
- apparent Kd [3]: 16.7 nM
- apparent Kd [4]: 17 nM

Sequence: UUAUGUGGCGUAGGAUAUCAUUAGAUUUGUAAUUUAAUUGUAAUUUCCAUAUGAGAAGGACGUACACAUGAGGAUCACCCAUGU
- apparent Kd [1]: 90.1 nM
- apparent Kd [2]: 32.4 nM

Sequence: CCACGACCGGAGAAGGCAGUUUGUGGGCCUGUUCCUGUCGGAUACAUGAGGAUCACCCAUGUACCUGAGGAUAUCUGGUCGCAG
- apparent Kd [1]: 5.52 nM
- apparent Kd [2]: 6.07 nM

Sequence: ACCACGGGAGGAUAUACAUGAGGAUCACCCAUGUCAACUCCACGUGCCCACGUCCUCUGUAGAAGGCCCUACAU
- apparent Kd [1]: 16 nM
- apparent Kd [2]: 24.3 nM

Sequence: AAGAAGUGAGGAUAUGCUGACAAUAUGAAGACUUGAGGUAUGCAGAAGGCACAUGAGGAUCACCCAUGUAAGAA
- apparent Kd [1]: 30 nM
- apparent Kd [2]: 29.7 nM

Sequence: AUGUAGUACGUAGGAUAUCAAUGAGGAUCACCCUGAGAAGGACGUGAGGACAUGAGGAUCACCCAUGUGGAUCACCCAUGUCAU
- apparent Kd [1]: 173 nM
- apparent Kd [2]: 142 nM

Sequence: AUAAGCUCGUCAGGAUAUACGUCACUGCUUCGGCAGUGAGGUAUGAUCACAUGAGGAUCACCCAUGUAGAAGGGACGAGCUUAU
- apparent Kd [1]: 5.63 nM
- apparent Kd [2]: 8.57 nM

Sequence: UCGUCGCUAGGAGGAUAUACAUGAUCUCACACAUGUACCGCUCACGCCACAUGAGGAUCACCCAUGUAGAAGGCCUAGAGAGGU
- apparent Kd [1]: 26.5 nM
- apparent Kd [2]: 56.4 nM

Sequence: CGGGUCAACAUGAGGAUCACCCAUGUACUGCUAAUGCAGUCACAGGAUAUCUUCGGUAGAUUAGAAGAGAAGGGUGAUGCCCAG
- apparent Kd [3]: 136 nM
- apparent Kd [4]: 117 nM

Sequence: AUACUCAUGUAAGGAUAUGCAGCCGUUUCGGCUGCAGAAGGUACUAUAAUACAUGAGGAUCACCCAUGUCUCUCGCAUUGCGAG
- apparent Kd [3]: 131 nM
- apparent Kd [4]: 178 nM

Sequence: ACCGAUAGAGGAUAUACAGGUCGAUACAUGAGGAUCACCCAUGUUACCCUCGGUACACCCGUAGAAGGUUGUGGCU
- apparent Kd [1]: 263 nM
- apparent Kd [2]: 248 nM

Sequence: CUUAUGUGAGGAUAUGUACAGAAAAAACUGGGUGUAACUGUACAGAAGGCACAUGAGGAUCACCCAUGUGUAUU
- apparent Kd [1]: 98.5 nM
- apparent Kd [2]: 34.1 nM

Sequence: UGAUCGAGAGAUCUUAGAUUCUGGUAGGAUAUACAUUAUGAAAAUUUUACAUGAGGAUCACCCAUGUAGAAGGACUAGAGUCUA
- apparent Kd [1]: 5.44 nM
- apparent Kd [2]: 6.33 nM

Sequence: AGAAACUACGAGAAGGACAUGUGGUCCUUCAGUUACAUGAGGAUCACCCAUGUAGGAUAUCGUAGUUUCAGGAUCGUGAGAUCU
- apparent Kd [1]: 32.5 nM
- apparent Kd [2]: 13 nM

Sequence: GCCAUCGCAUGAGGAUAUGCUCCGGUUUCCGGAGCAGAAGGCAUGUAAUAAGACAUGAGGAUCACCCAUGUAGUUAAGAUGGCA
- apparent Kd [3]: 7.11 nM
- apparent Kd [4]: 5.55 nM

Sequence: AAGAAGUGAGGAUAUACAUGAGGAUCACCCAUGUUAAGAAGAAUUUUAGAGAAAGAAGGUAGAAGGCACAAGAA
- apparent Kd [1]: 49.5 nM
- apparent Kd [2]: 47.1 nM

Sequence: ACGAAGAUACAGAAGGGUAAAUUAGUUAAUUAUAAUUUGGUUAUGCACUACAGGAUAUGUUAUACAUGAGGAUCACCCAUGUUC
- apparent Kd [3]: 18.2 nM
- apparent Kd [4]: 13.7 nM

Sequence: CCGGUGUCAGGAUAUACGCCAACCACUGAAAAGGUAUGGGCGUAGAAGGGACAUGAGGAUCACCCAUGUCAGUC
- apparent Kd [1]: 22.8 nM
- apparent Kd [2]: 36.3 nM

Sequence: CCGAGAAGGAGAGGAUAUGGACAUGAGGAUCACCCAUGUACAUGGGAAUAUAUACUGAAUUUUUACUAGAAGGCUUACAUAAAU
- apparent Kd [1]: 17.8 nM
- apparent Kd [2]: 14 nM

Sequence: CUUUUAUAAUAGAAGGUAGACUUCAUGAGGAUCACCCAUGUGUUGGUACUAAGGAUAUGUAGUAACAUGAGGAUCACCCAUGUU
- apparent Kd [3]: 22.6 nM
- apparent Kd [4]: 22.2 nM

Sequence: AUGCUAUACGAAGGAUAUGGUUACAUGAGGAUCACCCAUGUUAUGAUUGGUUACUUGUUUAGUUUCCAGAAGGUCGUAUAUUUA
- apparent Kd [1]: 51 nM
- apparent Kd [2]: 235 nM

Sequence: GCUGGACGUCGAGGAUAUGGGUGUGCGAGUCUUGGCACUGGACAUGAGGAUCACCCAUGUCGCUUCCAGAAGGCGACGUCCCUA
- apparent Kd [3]: 35.1 nM
- apparent Kd [4]: 6.55 nM

Sequence: GGCGAACAGGCUAACAUGAGGAUCACCCAUGUGGACUCAUGGUAGGAUAUGCUGUAGAAACUACAGCAGAAGGGCCGGUGAGCC
- apparent Kd [3]: 66.1 nM
- apparent Kd [4]: 294 nM

Sequence: GUAUGAGCGAUAGGAUAUACUGGGAUUGAAUGGGUAGAAGGAUUUCUUGUGGGAAAGACAUGAGGAUCACCCAUGUCGCGGACC
- apparent Kd [3]: 255 nM
- apparent Kd [4]: 165 nM

Sequence: CGACCCUGAACGAAAUCAUGCAGUCAGGAUAUACAUGAGGAUCACCCAUGUGCGUACCAACUCGUGUAGAAGGGACUUUCAGGG
- apparent Kd [1]: 12.7 nM
- apparent Kd [2]: 33.2 nM

Sequence: CCCUGAUUGAGAGGUAGGAGUGGUAGAAGGCGACCGGUGCCAGAUGACAUGAGGAUCACCCAUGUCGAGGAUAUACCACAGAAU
- apparent Kd [1]: 6.7 nM
- apparent Kd [2]: 12.2 nM

Sequence: ACAUAGUUAGGAUAUGCUGCUCGUCACUUGCGUGAUGAGUAGCAGAAGGAACAUGAGGAUCACCCAUGUAAAAA
- apparent Kd [1]: 28.3 nM
- apparent Kd [2]: 25.5 nM

Sequence: AAUUUACAUGAGGAUCACCCAUGUCAGGAUAUGGUUUUAUUUUUUUUUUUUUUUGAUUCCAGAAGGGACAGUUA
- apparent Kd [1]: 21.1 nM
- apparent Kd [2]: 19.7 nM

Sequence: GCUGGACGAGGAUAUACAUAACGUGCUUCGGCACGAGAUCUACAUGAGGAUCACCCAUGUAGAAGGUGUCCAGC
- apparent Kd [1]: 13.7 nM
- apparent Kd [2]: 16.2 nM

Sequence: ACAGAUGCUGACAUGAGGAUCACCCAUGUUAGAUUGUUAUGUCAGGAUAUUAUCUGGCAACCAGAUGAGAAGGGACCAUCUGUU
- apparent Kd [3]: 15.6 nM
- apparent Kd [4]: 7.31 nM

Sequence: CAUGUCCUCACAGGAUAUGCUGGACUUUGUCCAGCAGAAGGGUGAACAUGAGGAUCACCCAUGUUGUGGACAUGUAUAUUUAAG
- apparent Kd [3]: 228 nM
- apparent Kd [4]: 575 nM

Sequence: AGCUGUGGCAGAGGAUAUACUCCUAAAAUCCAUUGCAAAUAGCGAUGGACAUGAGGAUCACCCAUGUAGAAGGCUGUCUCAGCA
- apparent Kd [1]: 57.2 nM
- apparent Kd [2]: 649 nM

Sequence: GGAUAGGACAGAGGAUAUACGUGCUAGAGAUACUAUCAAAAUUUCCUCACAUGAGGAUCACCCAUGUAGAAGGCUGUCCUAUCG
- apparent Kd [1]: 270 nM
- apparent Kd [2]: 52.1 nM

Sequence: UCGGUGCGAGGAUAUACGUUUGCGCGUUUUCGUUUGCGCGUACAUGAGGAUCACCCAUGUAGAAGGCGCGCGGC
- apparent Kd [1]: 12.4 nM
- apparent Kd [2]: 13.7 nM

Sequence: CGGAGACAUGAGGAUCACCCAUGUCGUCGUCACAGAGGAUAUGGGAGCGUCAGGGACGCAUCAGAAGGCUGAAAGC
- apparent Kd [3]: 32.5 nM
- apparent Kd [4]: 19.1 nM

Sequence: AACUUGUCAGGAUAUCUUACAUUUGCAUCUUAGUUACCAUUGGAGAAGGGACAUGAGGAUCACCCAUGUUUGGU
- apparent Kd [1]: 37.1 nM
- apparent Kd [2]: 32.2 nM

Sequence: AACAGUAGAGGAUAUACAUGAGGAUCACCCAUGUGAGAAUUAAGUGGCGUACCACUAAGUAGAAGGCUACUGGA
- apparent Kd [1]: 96.9 nM
- apparent Kd [2]: 235 nM

Sequence: AGCUGGUAGAGAGGAUAUCAUGUGCUGACAUGAGGAUCACCCAUGUAGGGACGUCGGUCCAAUUAUGAGAAGGCUCUACCAGCA
- apparent Kd [3]: 80.5 nM
- apparent Kd [4]: 48.2 nM

Sequence: AAAGGUGCAGGAUAUGCGUGGAAAAAGUGUAUUCAAAAAAAACAUGAGGAUCACCCAUGUAGAAGGGUACCAAA
- apparent Kd [1]: 65.9 nM
- apparent Kd [2]: 180 nM

Sequence: GGAUAGGACAGAGGAUAUACGUGCUAGCGAUACUAGCAAAAUUUCCUCACAUGAGGAUCACCCAUGUAGAAGGCUGUCCUAUCG
- apparent Kd [1]: 15.7 nM
- apparent Kd [2]: 427 nM

Sequence: AUUACCACGGUAAGGAUAUUGUACGCAGCAUGCGUUAAGAAGGUACAUGAGGAUCACCCAUGUCUUCCGGUAGC
- apparent Kd [1]: 20.5 nM
- apparent Kd [2]: 21.2 nM

Sequence: AGCUGGUGACAGCAUCCAUCAAAACAUGAGGAUCACCCAUGUAGAAGGCUGUACGGUUACCGUACAGAGGAUAUACAUAGAUGG
- apparent Kd [1]: 10.4 nM
- apparent Kd [2]: 14.9 nM

Sequence: GGUUGGCGAGGAUAUACAUGAGGAUCACCCAUGUGGUCCUAAAAAAAAAUAAACCUUUGUAGAAGGCGCGGGUC
- apparent Kd [1]: 258 nM
- apparent Kd [2]: 290 nM

Sequence: AAAAAACAAGGAUAUACGUAUGAGGAUUGUCUUAAUUUUUGACAUGAGGAUCACCCAUGUAGAAGGUGUUAAAA
- apparent Kd [1]: 120 nM
- apparent Kd [2]: 126 nM

Sequence: UGUGUGAGACAGGAUAUGCUGGAUGAGAGGCGGGUAGAAGGGUCUACAUGAGGAUCACCCAUGUGGCCGGUUGG
- apparent Kd [1]: 17 nM
- apparent Kd [2]: 16.9 nM

Sequence: CAGGUAGACUGAGGAUAUACACUAAACAGCUAGUCUAUCUAGCUGACCACAUGAGGAUCACCCAUGUAGAAGGCAGUCUGCCUG
- apparent Kd [1]: 18.1 nM
- apparent Kd [2]: 39.2 nM

Sequence: GAGUAGUUGAAAGGAUAUUGAUUGUUAUAGAAUCAAGAAGGUUCUAACAUGAGGAUCACCCAUGUAGGACUAUUCCUGUGUAUC
- apparent Kd [3]: 12.3 nM
- apparent Kd [4]: 9.66 nM

Sequence: ACCGGGUGUCACGUAUUACCGACAUGAGGAUCACCCAUGUAGGAGGAUAUGCAGACCGACAUAAAGCAGAAGGCCUACGUUUUC
- apparent Kd [1]: 6.72 nM
- apparent Kd [2]: 35.8 nM

Sequence: GGACAUUUACAGAAGGGCAAGUUGGAUCGCGGAUAACGCGAUCCGACUUGCAGGAUAUGUUGAACAUGAGGAUCACCCAUGUCU
- apparent Kd [3]: 7.99 nM
- apparent Kd [4]: 8.52 nM

Sequence: GAAUGUCGGGUAGGAUAUGACGUGCCACGGAGGUCAGAAGGGCCGCGACAUGAGGAUCACCCAUGUACUGUAUUCCUUUUUCAA
- apparent Kd [1]: 24.3 nM
- apparent Kd [2]: 67.4 nM

Sequence: GGAUAGGACAGAGGAUAUACGUGCUAGAGAUACUAGCAAAAUUUCCUCACAUGAGGAUCACCCAUGUAGAAGGCUGUCCAAUCG
- apparent Kd [1]: 13.8 nM
- apparent Kd [2]: 429 nM

Sequence: GUUUUCGCAUGAGGAUAUGCUCGCAUUUCUAGAGCAGAAGGUAUGUCUAUAGACAUGAGGAUCACCCAUGUAUUUAACUUUGAA
- apparent Kd [3]: 186 nM
- apparent Kd [4]: 34.4 nM

Sequence: CGUUUAUUUAUGGGUUUAUAUUAUGAGGAUAUCAAUAUUUUAUACAUGAGGAUCACCCAUGUUACUGAGAAGGCAUAAUUAACG
- apparent Kd [3]: 10.9 nM
- apparent Kd [4]: 6.44 nM
